This is a sample that favours compounds with a hit; in the whole collection about 0.74% have one here.
Tn7 DDE FP – inhibitors of Tn7 peptide binding to human fibrin DD(E); P02675; FP displacement of FITC-Tn7 peptide from fibrin DD(E); 0% = median of compound wells per plate; inhibition, % at 8.3 µM; actives 0.13% (n = 370,000); AID 720508;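 active means inhibition above the mean of compounds falling within the control limits plus 3 SD of them, cut at about 14% in these data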;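 further: 0% = plate median of compound wells and 100% = 10 µM Aha-Tn7 peptide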
Target sequence (P02675 whole entry, looked up): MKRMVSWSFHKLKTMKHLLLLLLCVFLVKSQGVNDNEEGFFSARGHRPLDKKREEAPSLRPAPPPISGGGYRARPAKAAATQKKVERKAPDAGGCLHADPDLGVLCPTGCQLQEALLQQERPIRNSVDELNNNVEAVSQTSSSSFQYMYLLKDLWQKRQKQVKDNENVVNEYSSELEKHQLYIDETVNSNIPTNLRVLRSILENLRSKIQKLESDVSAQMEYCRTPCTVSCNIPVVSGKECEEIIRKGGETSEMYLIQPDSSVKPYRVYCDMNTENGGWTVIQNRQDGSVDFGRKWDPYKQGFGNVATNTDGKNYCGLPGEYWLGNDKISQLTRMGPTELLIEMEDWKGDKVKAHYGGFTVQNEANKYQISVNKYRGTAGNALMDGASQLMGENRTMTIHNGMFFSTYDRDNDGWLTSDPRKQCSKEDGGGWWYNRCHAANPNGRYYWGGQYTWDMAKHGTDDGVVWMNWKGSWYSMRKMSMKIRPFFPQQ
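Assay system: Human clot-derived fibrin DD(E) complex | Buffer or medium: Tris/NaCl/CaCl2 buffer, pH 7.8 | Repeats: One replicate per compound | Benchmarks: Aha-Tn7 high control | Measure: % inhibition scaled between sample-field median and high-control FP | Schedule: 10 min plus 3 h, room temperature | Signal: Fluorescence polarization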
Tn6 DDE FP – disrupts Tn6 cyclic peptide binding to fibrin D-Dimer-E complex. AID 720509. actives 0.21% (n = 370,000). Fibrin DD(E) TRITC-Tn6 fluorescence polarization displacement. inhibition, % at 8.3 µM. P02675;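 active means inhibition above a per-campaign cutoff: mean of compounds within control limits plus 3 SD, cut at about 15% in these data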;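 further: 0% = median of all compound wells on the plate and 100% = blocking peptide control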
ARFGAP1 inh – rat ARFGAP1 inhibition; Q62848; Arfgap1-stimulated ARF1 GTP hydrolysis, GDP FP detection; inhibition, % at 16.5 µM; actives 0.26% (n = 360,000);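 active means inhibition above a per-plate limit, mean inhibition of low control wells plus 3 SD, cut at about 25% in these data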;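 further: 0% = DMSO wells with enzyme and 100% = wells lacking Arfgap1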
Target sequence (Q62848 1-136 limits assumed): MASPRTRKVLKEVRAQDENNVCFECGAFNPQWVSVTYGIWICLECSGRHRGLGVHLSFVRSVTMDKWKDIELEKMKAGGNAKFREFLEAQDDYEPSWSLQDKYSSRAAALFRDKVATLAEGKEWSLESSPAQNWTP
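System: truncated rat Arfgap1 GAP domain / Medium: HEPES-based buffer, pH 7.5 / Also added: N-terminally truncated human ARF1-GTP substrate / Incubation: enzyme reaction 120 min at 25 °C after 20 min preincubation / Measured by: FP of antibody-bound GDP Alexa 633 tracer, ex 620/em 688 nm / Replicates: singlicate, each compound tested once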
ASAP1 GAP inh – blocks human ASAP1-stimulated Arf1 GTP hydrolysis | inhibition, % at 16.5 µM | AID 624377 | Q9ULH1 | actives 0.19% (n = 360,000) | GDP FP detection; in the data active means inhibition above about 25%;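 further: 0% = vehicle with enzyme and substrate and 100% = no enzyme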
Tn7 DDE conf – confirmation of inhibitors of Tn7 binding to human fibrin DD(E) | shares compounds with Tn7 DDE FP | FP displacement of TRITC-Tn7 peptide from DD(E); 0% set at plate's compound-well median | inhibition, % at 8.3 µM | actives 5% (n = 460);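 active means inhibition above the campaign cutoff, the mean of compounds within control limits plus 3 SD, cut at about 14% in these data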;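 further: 100% = median FP of high control wells holding Aha-Tn7 inhibitor peptide; displacers lower polarization since freed probe rises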
DDE Tn7 FP ctr – DD(E)-Tn7 binding inhibition, counter-screen; actives 3% (n = 460); shares compounds with Tn7 DDE FP; inhibition, % at 8.3 µM; fibrin DD(E), TRITC-Tn7 probe displacement, fluorescence polarization;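 active means inhibition above the cutoff, the mean of compounds lying between the control bounds plus 3 SD of those compounds, cut at about 17% in these data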;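 further: 0% = median of compound sample wells and 100% = excess unlabeled Aha-Tn7 peptide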
The depositor's hits bear a star; nt = no result given.

SMILES | Tn7 DDE FP | Tn6 DDE FP | ARFGAP1 inh | ASAP1 GAP inh | Tn7 DDE conf | DDE Tn7 FP ctr
CC[C@H]1CN2CCc3cc(OC)c(OC)cc3C2C[C@@H]1C[C@H]1NCCc2cc(OC)c(OC)cc21 (some centres undefined) | 4 | -3 | 10 | 10 | nt | nt
Cc1cc(C)n(-c2nc3ccccc3c(=O)n2OCC(=O)Nc2c(C)cccc2C)n1 | 16* | 2 | 2 | -16 | -15 | -12
COc1ccc2c(CC(=O)O)cc(=O)oc2c1 | 15* | 4 | 2 | -7 | 0 | -3
Cc1cc2nc3c(=O)n(CCc4ccccc4)c(=O)[nH]c3nc2cc1N | 23* | -5 | -6 | -9 | 7 | 5
COc1cccc(CC2(CO)CCN(Cc3ccc4cccc(F)c4n3)CC2)c1 | -3 | -6 | 0 | 9 | nt | nt
COc1ccc(C(=O)c2[nH]c(N)c(C(=O)NCCc3c[nH]c4ccccc34)c2-c2ccccc2C(F)(F)F)cc1 | 4 | 0 | 4 | 9 | nt | nt
O=C1CCC/C(=N/NC(=O)c2sc3ccccc3c2Cl)C1 | 44* | -2 | 9 | -1 | -5 | -5
COC(=O)c1cc2occc2n1CC(=O)Nc1ccc(C)cc1C | 14* | 1 | 5 | -25 | 5 | 1
CC(=O)Nc1cc(-c2ccccc2N(C)C)cn2c(-c3ccc(S(C)(=O)=O)cc3)cnc12 | 26* | 4 | -4 | 15 | -5 | -5
O=C(CSc1ncn[nH]1)NCc1ccc(Cl)cc1 | 5 | -6 | -10 | -1 | nt | nt
COC(=O)c1ccc2nc(-c3ccco3)c(Cc3ccccc3OC)n2c1 | 4 | -9 | 2 | -6 | nt | nt
Cc1ccc(NC(=S)NCc2ccc(Cl)cc2)c(OC(F)F)c1 | 14* | 7 | -11 | 3 | 11 | 0
COc1ccc(-c2ccc([C@H]3[C@H]4C=CC[C@@H](C)[C@@H]4C(=O)N3Cc3ccccc3)c(F)c2)cc1OC | 14* | -9 | -2 | 15 | 2 | -12
COc1ccc(OC)c(S(=O)(=O)Nc2ccc(CC(=O)O)cc2)c1 | 17* | -1 | -12 | 4 | 3 | 4
COc1ccc(/C=C/C(=O)OCC(=O)NC(C)CCc2ccccc2)cc1OC (centres undefined) | 14* | 7 | -3 | 0 | 1 | -2
C=C(C)C1CC=C(C)/C(=N/NC(=O)c2ccc(NC(=O)CCC)cc2)C1 (centres undefined) | 14* | 6 | 1 | 5 | 8 | 3
Cc1ccc(-c2csc3ncnc(SCC(N)=O)c23)cc1 | 16* | 5 | -7 | -2 | 1 | -1
C=CCC(=O)NC1CCCc2c1cnn2-c1cc(F)cc(F)c1 (centres undefined) | 15* | 5 | -4 | 14 | -6 | -9
COc1cc(OC)c(CNC2CCCCCC2)cc1Br | 15* | -3 | 1 | 3 | 2 | 1
Clc1ccccc1CSc1ncn(-c2ccccc2)n1 | -4 | -6 | 1 | -3 | nt | nt
CC(=O)Oc1ccc2c(c1)C(=O)c1ccccc1CO2 | 14* | 4 | 7 | 3 | -6 | -4
Cc1ccccc1NC(=O)COc1coc(CN2CCCc3ccccc32)cc1=O | 15* | 2 | 3 | -9 | 1 | -4
COc1cccc(NC(=O)CN(C)C(=O)CN2C(=O)NC3(CCCC3)C2=O)c1 | 5 | -8 | 2 | 4 | nt | nt
C[C@@H]1COC(=O)[C@H](Cc2ccc(F)cc2)C/C=C\C[C@@H](CC(=O)NCCO)C(=O)N1 | 15* | 9 | 2 | 14 | -7 | -11
COc1ccc(CNC(=O)C(OC(=O)c2ccco2)c2ccccc2F)cc1 (centres undefined) | 14* | -3 | 11 | -4 | 5 | 5
SMILES | Tn7 DDE FP | Tn6 DDE FP | ARFGAP1 inh | ASAP1 GAP inh | Tn7 DDE conf | DDE Tn7 FP ctr
O=C(COc1ccc(Oc2ccccc2)cc1)NCc1cn2ccccc2n1 | 16* | 5 | -2 | 3 | -7 | -10
O=C(N[C@H](Cc1ccccc1)C(=O)NCCN1CCOCC1)[C@H]1O[C@@H](n2ccc(=O)[nH]c2=O)[C@H](O)[C@@H]1O | 3 | 5 | -4 | -8 | nt | nt
CCOc1ccc(NC(=O)CN2CCN(CC(=O)Nc3ccc4c(c3)OCCO4)CC2)cc1 | 15* | -1 | 5 | -12 | -1 | -4
O=C(c1ccccc1)C12COc3ccccc3C1ON=C2c1ccccc1 (centres undefined) | 10 | -4 | 6 | -14 | nt | nt
O=C(Nc1ccc(Cl)cn1)C1CCCN(c2ncnc3c2nc2n3CCCCC2)C1 (centres undefined) | 0 | 0 | -12 | -4 | nt | nt
CC(OC(=O)c1ccco1)C(=O)Nc1ccc(Cl)cn1 (centres undefined) | 15* | 1 | -4 | -3 | -3 | -7
O=C(Nc1ccc(F)cc1)OCCCN1C(=O)CCC12CCCCC2 | 7 | 3 | nt | nt | nt | nt
COc1cccc(CNC(=O)[C@H]2CCCN2C(=O)[C@H]2CCCN2C(=O)c2ccc(F)c(F)c2)c1 | -3 | -7 | -4 | -10 | nt | nt
COc1cc(/C=C2/SC(=O)NC2=O)ccc1Oc1ccc([N+](=O)[O-])cc1[N+](=O)[O-] | 3 | 4 | 8 | -6 | nt | nt
CCOc1ccc(/C=N/n2c(C)nnc2C)cc1OC | -7 | -3 | 4 | -2 | nt | nt
COc1ccc(C(C)(C)C)cc1NC(=O)c1cncc(Br)c1 | 16* | 5 | -12 | 4 | 1 | -1
CCCCc1c(-c2ccccc2OC)ncn1Cc1ccc(F)c(F)c1 | 8 | 4 | 5 | 3 | nt | nt
O=c1[nH]cnc2c1c(-c1ccccc1)cn2-c1ccccc1 | 17* | 7 | 2 | 10 | 2 | -7
COc1ccc(CN2CCN(Cc3ccco3)CC2)c(OC)c1 | 14* | 8 | 0 | -2 | 2 | 0
CCCN(CC1CC1)C(=O)c1oc(=O)c2ccccc2c1-c1ccc(C)cc1 | 5 | -4 | nt | nt | nt | nt
N#Cc1ccc(Cl)cc1NC(=O)COC(=O)c1cccc(S(=O)(=O)N2CCOCC2)c1 | 14* | 4 | 4 | 8 | 6 | -5
Nn1c(SCc2cccc3ccccc23)nnc1-c1cc(-c2ccc(F)cc2)n[nH]1 | -3 | -2 | nt | nt | nt | nt
FC(F)(F)c1cc(NCc2cccs2)n2ncnc2n1 | 15* | 5 | -11 | -12 | -6 | -9
Cc1ccc(C(=O)Nc2cccc(-c3cnc4ccccc4n3)c2)cc1 | -3 | 7 | 4 | 4 | nt | nt
COc1cccc2c1-c1c(O)cccc1C2=O | -4 | -1 | 0 | -6 | nt | nt

Source: PubChem BioAssay
